Results published in ChEMBL document CHEMBL1142888, “Synthesis, antimicrobial, and anti-inflammatory activities of novel 2-(1-adamantyl)-5-substituted-1,3,4-oxadiazoles and 2-(1-adamantylamino)-5-substituted-1,3,4-thiadiazoles” (2007).
Values after ≈ are worked out from the molar mass of the structure shown.

Columns and labels:
Type in all cases: functional
[1] = tested on: Rattus norvegicus; assay: Antiinflammatory effect on carrageenan-induced paw oedema Sprague-Dawley rat assessed as reduction of paw oedema at 40 mg/kg, ip; set-up: scale not given: the % may be the effect or the level left; details: route intraperitoneal
In short: (§1)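 Rats in groups of five, acclimatised two days, given compound (20, 40, 60 mg/kg) or indomethacin (10 mg/kg) i.p. as suspension in 1 ml 0.5% aqueous carboxymethyl cellulose 1 h before 0.1 ml 1% carrageenin in saline into right hind plantar tissue; left paw got saline. Paw volume by water plethysmometer at 4 h; % protection vs vehicle control; mean ± S.E.M., Student's t test.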

[2] = tested on: Staphylococcus aureus; assay: Antimicrobial activity against Staphylococcus aureus IFO 3060 at 200 ug/disc after 24 hrs; details: IFO 3060, 24 h, read-out: IZ
[3] = tested on: Escherichia coli; assay: Antimicrobial activity against Escherichia coli IFO 3301 at 200 ug/disc after 24 hrs; details: IFO 3301, 24 h, read-out: IZ
[4] = tested on: Bacillus subtilis; assay: Antimicrobial activity against Bacillus subtilis IFO 3007 at 200 ug/disc after 24 hrs; details: IFO 3007, 24 h, read-out: IZ
[5] = tested on: Rattus norvegicus; assay: Antiinflammatory effect on carrageenan-induced paw oedema Sprague-Dawley rat assessed as reduction of paw oedema at 20 mg/kg, ip; set-up: scale not given: the % may be the effect or the level left; details: route intraperitoneal; in short: as §1
[6] = tested on: Rattus norvegicus; assay: Antiinflammatory effect on carrageenan-induced paw oedema Sprague-Dawley rat assessed as reduction of paw oedema at 60 mg/kg, ip; set-up: scale not given: the % may be the effect or the level left; details: route intraperitoneal; in short: as §1
[7] = tested on: Pseudomonas aeruginosa; assay: Antimicrobial activity against Pseudomonas aeruginosa IFO 3448 at 200 ug/disc; details: read-out: IZ
[8] = tested on: Candida albicans; assay: Antimicrobial activity against Candida albicans IFO 0583 at 200 ug/disc after 48 hrs; details: IFO 0583, 48 h, read-out: IZ
[9] = tested on: Staphylococcus aureus; assay: Antimicrobial activity against Staphylococcus aureus IFO 3060 after 24 hrs; details: IFO 3060, 24 h
[10] = tested on: Bacillus subtilis; assay: Antimicrobial activity against Bacillus subtilis IFO 3007 after 24 hrs; details: IFO 3007, 24 h
[11] = tested on: Candida albicans; assay: Antimicrobial activity against Candida albicans IFO 0583 after 48 hrs; details: IFO 0583, 48 h

Row | SMILES | Activity [1] | zone of inhibition at 200 µg/disc [2] | zone of inhibition at 200 µg/disc [3] | zone of inhibition at 200 µg/disc [4] | Activity [5] | Activity [6] | zone of inhibition at 200 µg/disc [7] | zone of inhibition at 200 µg/disc [8] | MIC [9] | MIC [10] | MIC [11]
1 | O=[N+]([O-])c1cc(-c2nnc(C34CC5CC(CC(C5)C3)C4)o2)cc([N+](=O)[O-])c1 | 5.22% | < 10 mm | < 10 mm | < 10 mm | 4.16% | 3.66% | < 10 mm | < 10 mm | – | – | –
2 | Brc1ccc(-c2nnc(C34CC5CC(CC(C5)C3)C4)o2)cc1 | 13.15% | < 10 mm | < 10 mm | 14 mm | 11.6% | 13.01% | < 10 mm | < 10 mm | – | – | –
3 | COc1ccc(-c2nnc(C34CC5CC(CC(C5)C3)C4)o2)cc1OC | 53.61% | 18 mm | 12 mm | 24 mm | 36.73% | 70.2% | < 10 mm | < 10 mm | 2 µg/mL (≈ 5.88 µM) | 0.5 µg/mL (≈ 1.47 µM) | –
4 | c1csc(-c2nnc(C34CC5CC(CC(C5)C3)C4)o2)c1 | 49.77% | 14 mm | 11 mm | 18 mm | 35.95% | 63.72% | 12 mm | 16 mm | – | 2 µg/mL (≈ 6.98 µM) | 2 µg/mL (≈ 6.98 µM)
5 | O=C(NNC(=S)NC12CC3CC(CC(C3)C1)C2)c1ccc(Br)cc1 | 2.34% | < 10 mm | < 10 mm | 10 mm | – | – | < 10 mm | < 10 mm | – | – | –
6 | Fc1ccc(-c2nnc(NC34CC5CC(CC(C5)C3)C4)s2)cc1 | 35.55% | 14 mm | 10 mm | 10 mm | 18.02% | 39.35% | < 10 mm | < 10 mm | – | – | –
7 | Fc1ccc(-c2nnc(C34CC5CC(CC(C5)C3)C4)o2)cc1 | 29.15% | < 10 mm | < 10 mm | 12 mm | 11.72% | 38.62% | < 10 mm | < 10 mm | – | – | –
8 | Clc1ccc(-c2nnc(C34CC5CC(CC(C5)C3)C4)o2)cc1 | 44.66% | < 10 mm | 10 mm | 13 mm | 34.5% | 50.71% | < 10 mm | < 10 mm | – | – | –
9 | c1ccc(-c2nnc(C34CC5CC(CC(C5)C3)C4)o2)cc1 | 31.28% | < 10 mm | < 10 mm | < 10 mm | 23.16% | 34.5% | < 10 mm | < 10 mm | – | – | –
10 | O=[N+]([O-])c1ccc(-c2nnc(C34CC5CC(CC(C5)C3)C4)o2)cc1 | 13.56% | < 10 mm | < 10 mm | < 10 mm | 9.92% | 12.08% | < 10 mm | < 10 mm | – | – | –
11 | c1ccc(-c2nnc(NC34CC5CC(CC(C5)C3)C4)s2)cc1 | 34.05% | < 10 mm | 12 mm | < 10 mm | 19.69% | 33.53% | < 10 mm | < 10 mm | – | – | –
12 | O=C(NNC(=S)NC12CC3CC(CC(C3)C1)C2)C12CC3CC(CC(C3)C1)C2 | 13.08% | < 10 mm | < 10 mm | < 10 mm | 11.34% | 10.12% | < 10 mm | 16 mm | – | – | 4 µg/mL (≈ 10.3 µM)
13 | O=C(NNC(=S)NC12CC3CC(CC(C3)C1)C2)c1ccc(F)cc1 | – | < 10 mm | < 10 mm | 13 mm | – | – | < 10 mm | < 10 mm | – | – | –
14 | C1C2CC3CC1CC(c1nnc(C45CC6CC(CC(C6)C4)C5)o1)(C2)C3 | 68.97% | < 10 mm | < 10 mm | < 10 mm | 44.27% | 71.52% | < 10 mm | 10 mm | – | – | –
15 | Clc1ccc(-c2nnc(NC34CC5CC(CC(C5)C3)C4)s2)cc1 | 37.02% | 18 mm | 12 mm | 16 mm | 21.63% | 37.11% | < 10 mm | < 10 mm | 2 µg/mL (≈ 5.78 µM) | – | –
16 | O=[N+]([O-])c1ccc(-c2nnc(C34CC5CC(CC(C5)C3)C4)o2)c(Cl)c1 | 21.65% | < 10 mm | 10 mm | 14 mm | 19.69% | 19.34% | 10 mm | < 10 mm | – | – | –
17 | c1csc(-c2nnc(NC34CC5CC(CC(C5)C3)C4)s2)c1 | 28.62% | < 10 mm | < 10 mm | 10 mm | 15.43% | 37.52% | < 10 mm | < 10 mm | – | – | –
18 | Brc1ccc(-c2nnc(NC34CC5CC(CC(C5)C3)C4)s2)cc1 | 13.38% | < 10 mm | < 10 mm | < 10 mm | 12.51% | 14.16% | < 10 mm | < 10 mm | – | – | –
19 | C1C2CC3CC1CC(Nc1nnc(C45CC6CC(CC(C6)C4)C5)s1)(C2)C3 | 39.65% | < 10 mm | < 10 mm | < 10 mm | 31.6% | 44.14% | – | 18 mm | – | – | 2 µg/mL (≈ 5.41 µM)
20 | O=C(NNC(=S)NC12CC3CC(CC(C3)C1)C2)c1cccs1 | 2.16% | < 10 mm | 10 mm | 18 mm | 0.96% | – | < 10 mm | < 10 mm | – | 4 µg/mL (≈ 11.9 µM) | –
21 | O=C(NNC(=S)NC12CC3CC(CC(C3)C1)C2)c1ccc(Cl)cc1 | – | < 10 mm | < 10 mm | 13 mm | 9.11% | – | < 10 mm | < 10 mm | – | – | –
